What was measured:
Format in all cases: functional, cell-based
[1] = test system: HT-29; assay: Antiproliferative activity against human HT-29 cells after 3 days by SRB assay; conditions: HT-29, 72 h
Summary of the method: (§1)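 Cells grown at 37 °C, 5% CO2, with 10% heat-inactivated FBS: LXFL529L in RPMI 1640, MCF7 and HT29 in DMEM. Seeded, allowed 24 h growth, then exposed to the drug at various concentrations for 3 days in serum medium. Fixed with TCA for 1 h at 4 °C, stained with 0.4% SRB, eluted in 10 mM Tris pH 10.5, read at 570 nm as % T/C. IC50 taken from dose–response curves of at least three independent experiments.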

[2] = Antiproliferative activity against human LXFL 529L cells after 3 days by SRB assay; conditions: 72 h; summary of the method: as §1
[3] = test system: MCF7; assay: Antiproliferative activity against human MCF7 cells after 3 days by SRB assay; conditions: MCF7, 72 h; summary of the method: as §1

| Compound | IC50 [1] [µM] | IC50 [2] [µM] | IC50 [3] [µM] |
| --- | --- | --- | --- |
| O=C1Nc2ncccc2/C1=C1\C(=O)Nc2ncccc21 | > 100 | > 100 | > 100 |
| O=C1Nc2ccccc2/C1=C1/Nc2ccccc2C1=O [INDIRUBIN] |  | 9.9 | 4 |
| O=C1Nc2ncccc2/C1=C1/Nc2ccccc2C1=O | > 10 | 2.9 | 3 |
| O=C1/C(=C2\Nc3ncccc3C2=O)Nc2ncccc21 | > 100 | > 100 | > 100 |
| O=C1Nc2ccccc2/C1=C1/Nc2ncccc2C1=O | > 10 | 4.4 | 5 |
